Drawing on ChEMBL document CHEMBL1123965, “Substituted 1,3,4-thiadiazoles with anticonvulsant activity. 4. Amidines” (J Med Chem, 1988), this text covers ED50, TD50 and LD30 for 18 molecules.

Series [1] relates to Mus musculus. In words: Anticonvulsant activity in mouse maximal electroshock test 1 hr following p.o. administration. In kind it is functional. To be noted: po. Put shortly:
(§1)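 Male BKW mice (LACA origin), 18–22 g; compound dissolved or suspended in 2% Tween 80 in distilled water, given po, tested 1 h later. Corneal electrodes delivered 4-ms pulses, 50 Hz, 80 V for 0.3 s. End point was block of hind limb tonic seizure; ED50 with limits from probit analysis (Bliss computerized method).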
For orientation: In the maximal electroshock model the usual endpoint is tonic extension of the hind limbs.

For series [2], the system named is Mus musculus. Put plainly: Anticonvulsant activity in mouse maximal metrazole seizure test 1 hr following p.o. administration. In kind it is functional. To be noted: po. Put shortly: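 Male BKW mice (LACA origin), 18–22 g, dosed orally with compound in 2% Tween 80/distilled water (solution or suspension). Leptazol 120 mg/kg ip given 1 h after oral dose to provoke maximal seizures. ED50 with limits obtained by Bliss probit analysis.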

A short description of series [3]: The dose at which 50% of the mouse fell off the rotarod. It is filed as ADME, organism-based. To be noted: in vivo. The procedure, abridged: (§2)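 Male BKW mice (18–22 g), trained beforehand to stay on a 3-cm-diameter rod turning at 16 rpm; dosed po in 2% Tween 80/water and tested 1 h later. TD50 (dose at which half fall off) by probit analysis. Sedation, ataxia, loss of righting reflex and death noted by visual observation after oral dosing.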

Series [4] concerns Mus musculus. In words: The dose at which 50% of the mouse fell off the rotarod; Sedative at 100 mg/kg. It is filed as ADME, organism-based. More on the design: dose 100 mg/kg. To be noted: in vivo. Put shortly: as §2
On the technique in general: In the rotarod test animals must keep their balance on a rotating rod.

Series [5] has as its system Mus musculus. Put plainly: Anticonvulsant activity in mice (1h after dosing, po) was determined by maximal electroshock test. In kind it is functional. Put shortly: as §1
Series [6] deals with Mus musculus. In words: The dose at which 50% of the mouse fell off the rotarod; Toxic at 200 mg/kg. It is filed as toxicity, organism-based. More on the design: dose 200 mg/kg. To be noted: in vivo. Put shortly:
as §2

In series [7] the test system is Mus musculus. Put plainly: The dose at which 50% of the mouse fell off the rotarod; Sedative at 142 mg/kg. In kind it is ADME, organism-based. Also noted: dose 142 mg/kg. As to conditions: in vivo. The procedure, abridged:
as §2

Series [8] is filed under the species Mus musculus. Put plainly: Lethal dose was determined. To be noted: in vivo. In kind it is toxicity, organism-based. The procedure, abridged: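 Male BKW mice (LACA origin, 18–22 g) were dosed orally with compound dissolved or suspended in 2% Tween 80 in distilled water. Before anticonvulsant testing, animals were observed visually for sedation, ataxia, loss of righting reflex and death. The value is reported in the rotorod column, which was read 1 h after oral dosing.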

Usually ED50 stands for the dose at which the effect has come halfway, by size or by number of responders. A higher ED50 goes with weaker potency. Broadly, the TD50 is the 50% point of the dose-response relation for the toxic effect studied. A high value points to harm only at a large dose. For `CC(=N)Nc1nnc(-c2ccccc2C(F)(F)F)s1`, the figures for the ED50 in the series on Mus musculus [1] and in the series with Mus musculus [2] were 18 mg/kg and 19 mg/kg, respectively. The TD50 in series [3] is about 80 mg/kg.
With `CC(=N)Nc1nnc(-c2ccccc2-c2ccccc2)s1`, the TD50 in series [3] is over 100 mg/kg.
In the case of `CCCC/N=C(/C)Nc1nnc(-c2ccccc2C)s1`, the ED50 in the series with Mus musculus [1] turned out to be 48 mg/kg; in the series on Mus musculus [2] it was 46 mg/kg. Besides, in series [3], the TD50 was over 100 mg/kg.
Regarding `CC(=N)Nc1nnc(-c2ccccc2C)s1`, the ED50 in the series with Mus musculus [2] was found to be 78 mg/kg; in the series with Mus musculus [5], 200 mg/kg. Moreover, the TD50 result in the series on Mus musculus [4] is recorded as “Sedative at 100 mg/kg”.
In the case of `CC(=N)Nc1nnc(Cc2ccccc2)s1`, the values for the ED50 in the series on Mus musculus [1] and in the series on Mus musculus [2] were 31 mg/kg and 50 mg/kg, respectively. The molecule also gave a TD50 in series [3] of 200 mg/kg.
Take `CCCC/N=C(\Nc1nnc(-c2ccccc2-c2ccccc2)s1)C(C)C`: the ED50 in the series with Mus musculus [1] was over 200 mg/kg; in the series on Mus musculus [2], over 100 mg/kg.
On to `C/C(=N/Cc1ccccc1)Nc1nnc(-c2ccccc2C)s1`, for which the results for the median effective dose (ED50) with Mus musculus [1] and in the series on Mus musculus [2] were 86 mg/kg and 102 mg/kg, respectively. In series [3], the TD50 was over 200 mg/kg.
As to `Cc1ccccc1-c1nnc(C2=NCCN2)s1`, the ED50 in the series with Mus musculus [1] is over 100 mg/kg; with Mus musculus [2], over 200 mg/kg.
For the molecule `CCCC/N=C(/C)Nc1nnc(-c2ccccc2-c2ccccc2)s1`, the ED50 is 121 mg/kg in the series with Mus musculus [1] and 90 mg/kg in the series with Mus musculus [2]. Further, the TD50 in series [3] is over 200 mg/kg.
Take `CCCC/N=C(\N)c1nnc(-c2ccccc2C)s1`: the ED50 in the series with Mus musculus [1] is over 200 mg/kg; in the series on Mus musculus [2], about 142 mg/kg. In the series on Mus musculus [6], the TD50 entry is “Toxic at 200 mg/kg”.
With `C/C(=N\c1nnc(-c2ccccc2C)s1)N1CCOCC1`, the ED50 was found to be 108 mg/kg in the series on Mus musculus [1] and 148 mg/kg in the series with Mus musculus [2]. Further, in the series on Mus musculus [7], the TD50 result is reported as “Sedative at 142 mg/kg”.
`c1ccc(-c2ccccc2-c2nnc(C3=NCCN3)s2)cc1`: the ED50 is 103 mg/kg in the series with Mus musculus [1] and 77 mg/kg with Mus musculus [2]. In the series filed under Mus musculus [8], this molecule had an LD30 of 200 mg/kg.
Turning to `CCCC/N=C(/Cc1ccccc1)Nc1nnc(-c2ccccc2C(F)(F)F)s1`, the ED50 was over 200 mg/kg in the series with Mus musculus [1] and over 100 mg/kg in the series on Mus musculus [2].
For `N=C(Cc1ccccc1)Nc1nnc(Cc2ccccc2)s1`, the ED50 with Mus musculus [1] stood at 86 mg/kg; in the series with Mus musculus [2] it was 45 mg/kg. Also, in series [3], the TD50 is over 500 mg/kg.
Consider `CCCC(=N)Nc1nnc(-c2ccccc2C(F)(F)F)s1`, for which the ED50 was determined as 63 mg/kg with Mus musculus [1] and 60 mg/kg in the series on Mus musculus [2]. The TD50 in series [3] was 150 mg/kg.
`Cc1ccccc1-c1nnc(/N=C/Nc2nnc(-c3ccccc3C)s2)s1`: the ED50 with Mus musculus [1] and in the series with Mus musculus [2] was over 200 mg/kg throughout.
Regarding `CCN(CC)/C(C)=N/c1nnc(-c2ccccc2C)s1`, the ED50 with Mus musculus [1] was found to be 81 mg/kg; in the series with Mus musculus [2], 84 mg/kg. Besides, the TD50 in series [3] is over 200 mg/kg.
For the molecule `CCCC/N=C(/C)Nc1nnc(-c2ccccc2C(F)(F)F)s1`, the ED50 in the series with Mus musculus [1] worked out at 33 mg/kg; in the series with Mus musculus [2], 21 mg/kg. The molecule also came in with a TD50 in series [3] of about 70 mg/kg.
